In ChEMBL document CHEMBL1142228, “Alternative chemical modifications reverse the binding orientation of a pharmacophore scaffold in the active site of macrophage migration inhibitory factor” (J Biol Chem, 2007):

What was measured:
[1] = molecular target: T1, Macrophage migration inhibitory factor (Homo sapiens, UniProt P14174); assay: Inhibition of MIF-mediated dopachrome tautomerase activity
T1 sequence (P14174 whole entry): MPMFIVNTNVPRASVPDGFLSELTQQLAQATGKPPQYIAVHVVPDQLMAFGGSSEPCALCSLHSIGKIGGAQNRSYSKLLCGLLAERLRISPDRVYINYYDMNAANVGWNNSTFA
Summary of the method: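 l-Dopachrome methyl ester substrate (2.4 mm prepared stock, from sodium periodate oxidation of l-3,4-dihydroxyphenylalanine methyl ester) added to recombinant MIF (50 nm) in 50 mm potassium phosphate, pH 6, 0.5 mm EDTA at room temperature.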

[2] = tested on: Mus musculus; assay: Increase in survival rate in cecal ligation and puncture-induced peritonitis mouse model administered twice a day after 24 hrs of sepsis induction at 3.5 mg/kg, ip for 3 days; format: functional; settings: route intraperitoneal
Summary of the method: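 Mice anaesthetised with ketamine 100 mg/kg plus xylazine 8 mg/kg im. Cecum ligated below the ileocecal valve and punctured once with a 22-gauge needle. Post-surgery: Premaxin 0.5 mg/kg sc and saline 20 ml/kg sc. Dosing ip in 20% aqueous DMSO vehicle began 24 h post-CLP, twice daily for 3 days. n = 13 per group; survival followed 2 weeks.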

[3] = molecular target: Transcription factor p65 (Mus musculus) (UniProt Q04207); assay: Inhibition of NF-kappaB activation in LPS-induced mouse RAW264.7 cells by electrophoretic mobility shift assay
Transcription factor p65 (Mus musculus), sequence (Q04207 whole entry, looked up): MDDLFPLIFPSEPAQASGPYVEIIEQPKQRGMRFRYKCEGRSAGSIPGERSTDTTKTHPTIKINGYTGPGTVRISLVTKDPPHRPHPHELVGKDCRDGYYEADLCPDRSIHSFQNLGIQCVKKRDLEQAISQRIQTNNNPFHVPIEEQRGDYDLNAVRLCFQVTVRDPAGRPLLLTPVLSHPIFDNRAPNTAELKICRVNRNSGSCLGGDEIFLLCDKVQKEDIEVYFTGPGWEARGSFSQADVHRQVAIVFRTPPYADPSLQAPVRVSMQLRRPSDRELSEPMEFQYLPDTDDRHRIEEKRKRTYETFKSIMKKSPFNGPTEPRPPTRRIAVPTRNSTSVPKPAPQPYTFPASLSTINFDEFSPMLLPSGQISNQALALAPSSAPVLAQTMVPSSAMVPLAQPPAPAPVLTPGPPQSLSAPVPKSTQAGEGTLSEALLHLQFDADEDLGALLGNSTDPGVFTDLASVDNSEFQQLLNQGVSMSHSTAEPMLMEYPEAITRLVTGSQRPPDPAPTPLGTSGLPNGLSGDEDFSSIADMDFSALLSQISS

IC50 [1] [µM] | SMILES | survival at 3.5 mg/kg [2] [%] | Activity [3]
113 | CC(C)(C)C(=O)O/N=C/c1ccc(O)cc1 |  | 
25 | CC(C)C(=O)O/N=C/c1ccc(O)cc1 |  | 
14.5 | CCCCC(=O)O/N=C/c1ccc(O)cc1 |  | 
7 | CC(C)(C)CC(=O)O/N=C/c1ccc(O)cc1 |  | 
7 | CC(C)CC(=O)O/N=C/c1ccc(O)cc1 |  | 
3 | O=C(CCC1CCCCC1)O/N=C/c1ccc(O)cc1 |  | 
3.4 | O=C(O/N=C/c1ccc(O)cc1)C1CC=CCC1 (stereo not drawn) |  | 
7 | O=C(O/N=C/c1ccc(O)cc1)c1ccccc1 |  | 
 | O=C(O/N=C/c1ccc(O)cc1)C1CCCCC1 | 70 | Dose-dependent effect
11 | O=C(O/N=C/c1ccc(O)cc1)C1CCC1 |  | 
147 | CC(=O)O/N=C/c1ccc(O)cc1 |  | 
4 | O=C(O/N=C/c1ccc(O)cc1)C1CCCC1 |  | 
